FLuc inh counter: firefly luciferase enzyme inhibitors, primary screen, artefact control for luciferase-based inhibitor screens, biochemical, luminescence, ATPLite; Luciferin 4-monooxygenase (Photinus pyralis), P08659; AID 1006, 2008; 200,000 tested, 1.5% active; inhibition, % at 10 µM; 10 min;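 active = inhibition above about 50% when tested at 10 µM, limit read from the data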
FLuc act counter: FLuc activators, initial screening, artefact control for FLuc-dependent activation tests, biochemical, ATPlite luminescence | Luciferin 4-monooxygenase (Photinus pyralis), P08659 | ATPlite luciferase biochemical, 10 min; 0 = ATP-free wells, 1 = DMSO control | activation factor at 10 µM | 200,000 tested, under 10 active | AID 1027, 2008;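 active = luciferase activation factor, scaled between plate controls, of at least 2 with compound at 10 µM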
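Assay system: Luciferase/luciferin detection reagent, cell-free biochemical luciferase assay / Also added: ATP substrate / Schedule: 10 min at ambient temperature / Measured by: luminescence measurement of luciferase light output / Benchmarks: low control with PBS replacing ATP, high control enzyme plus ATP without compound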
PKD1 inh: inhibitors of human PKD1 kinase, biochemical, fluorescence polarization; 200,000 tested, 0.056% active; inhibition, % (test concentration not listed); AID 797, 2007; PKD1 kinase fluorescence polarization assay; Serine/threonine-protein kinase D1 (Homo sapiens), Q15139; in the data active = inhibition above about 50%
Wee1 degr inh: Wee1 degradation inhibitors, primary screen, cell-based, HeLa, Wee1K328M-luciferase, luminescence; Wee1-like protein kinase (Homo sapiens), P30291; HeLa Luc-Wee1K328M stability; 100% = proteasome inhibitor MG132 effect; reporter increase, % at 5 µM; 220,000 tested, 1.2% active;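 active = activation above the mean of all tested compounds plus 3 SD, set per screening run, cut at about 8.8% in these data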;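 note: cells exposed to compound for 20 h before luminescence read; 0% = DMSO alone and 100% = MG132 at 30 µM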
Target sequence (P30291 whole entry K328M): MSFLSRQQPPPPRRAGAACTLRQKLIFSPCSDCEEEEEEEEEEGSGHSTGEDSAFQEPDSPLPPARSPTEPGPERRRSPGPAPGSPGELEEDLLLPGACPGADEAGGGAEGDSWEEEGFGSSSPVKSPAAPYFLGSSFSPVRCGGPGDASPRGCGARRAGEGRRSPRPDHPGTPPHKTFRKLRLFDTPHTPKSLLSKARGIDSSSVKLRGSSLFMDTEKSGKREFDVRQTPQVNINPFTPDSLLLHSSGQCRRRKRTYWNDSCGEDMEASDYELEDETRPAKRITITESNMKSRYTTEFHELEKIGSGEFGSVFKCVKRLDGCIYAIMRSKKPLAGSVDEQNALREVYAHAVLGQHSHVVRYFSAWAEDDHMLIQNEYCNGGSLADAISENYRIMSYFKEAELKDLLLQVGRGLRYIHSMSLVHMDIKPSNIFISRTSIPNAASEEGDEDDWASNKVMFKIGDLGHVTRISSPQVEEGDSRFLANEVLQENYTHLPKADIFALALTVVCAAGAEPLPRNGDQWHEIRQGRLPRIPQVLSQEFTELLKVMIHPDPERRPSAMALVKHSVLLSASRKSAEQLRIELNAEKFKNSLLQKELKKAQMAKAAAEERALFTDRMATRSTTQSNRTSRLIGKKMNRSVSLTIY
C8 TRAIL sens: viability loss with TRAIL in NB7+C8 cells, primary screen, TRAIL sensitizer project, cell-based, ATPlite luminescence; inhibition (viability loss, TRAIL sensitization), % at 10 µM; AID 624354, 2012; 360,000 tested, 1% active;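 active = compounds causing at least 50% loss of cell viability in the single-dose screen, relative to plate controls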
PPC-1+TRAIL kill: compounds killing PPC-1 cancer cells with TRAIL present, primary screen, TRAIL potentiator project, ATPLite luminescence, uHTS. PPC-1 cells + TRAIL, ATPLite viability luminescence. 220,000 tested, 0.41% active. cell killing (% activity), % at 4 µM or 5 µM. AID 1443, 2008;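 active = cell killing above 50% in the first pass at 4 µM, then a duplicate retest at 5 µM averaging 50% or more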;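 note: plate controls were cells with TRAIL plus DMSO for no effect and medium-only wells lacking cells for full effect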
* hit, by the source's call; . = no result shown. Hits are enriched below; roughly 2.2% of the tested compounds scored in any of these assays.

SMILES | FLuc inh counter | FLuc act counter | PKD1 inh | Wee1 degr inh | C8 TRAIL sens | PPC-1+TRAIL kill
COc1ccccc1NC(CC(=O)c1ccccc1)C(=O)OCC(=O)c1ccc(C)c(C)c1 (configuration not stated) | 1 | 1 | 0 | 0 | 58* | 29
COc1cc(OC)cc(C(=O)/C=C2\Sc3ccccc3N2C)c1 | 15 | 0.8 | 8 | 5 | 2 | 8
Cc1ccc(NC(=O)CC2S/C(=N/N=C/c3c[nH]c4ccccc34)NC2=O)cc1 (configuration not stated) | -3 | 1 | 0 | 9.7* | -4 | -5
O=[N+]([O-])c1ccc(N2CCN(Cc3ccccc3)CC2)c2c1no[n+]2[O-] | . | . | . | . | 93.6* | .
COC(=O)N(C)C[C@H]1OCc2cnnn2CCCC(=O)N([C@@H](C)CO)C[C@H]1C | . | . | . | . | -1 | .
CCC(=O)N1CCCc2cc(S(=O)(=O)N3CCN(c4ccccc4F)CC3)ccc21 | -8 | 1.1 | -1 | 0 | 83* | 8
CCSc1nc2ccc(C)cc2cc1C#N | -5 | 1.1 | -7 | -2 | -2 | -6
CCCn1c(C)cc(C(=O)COC(=O)c2nccnc2N)c1C | 78* | 0.2 | 2 | 5 | 34 | 13
Cc1ccc2nc(SCC(=O)c3c(N)n(C4CC4)c(=O)[nH]c3=O)[nH]c2c1 | . | . | . | . | -9 | .
Cc1cc(C(=O)Nc2ccc(S(=O)(=O)N3CCCC3)cc2)no1 | -4 | 1 | -3 | 1 | 1 | -1
COc1cc(OC)c(NC2=CC(=O)C(=O)c3ccccc32)cc1Cl | . | . | . | . | 95.5* | .
N/C(=N\OC(=O)c1ccc(Cl)c([N+](=O)[O-])c1)c1ccccn1 | 26 | 0.7 | -5 | -3 | 9 | 17
CCN(CC)c1ccc(/C=C(\C#N)c2ccccn2)cc1 | 85* | 0.2 | -22 | -4 | 81* | 62*
CN(Cc1ccccc1)CC(O)COc1ccc(CNCCCOc2cccnc2)cc1 (configuration not stated) | -4 | 1 | 1 | 8.9* | -5 | 28
CCc1sc(NC(=O)c2cc3ccccc3oc2=O)nc1-c1cccs1 | 0 | 1 | -6 | 0 | 28 | -5
Cc1cc(C)n(/N=C/c2cccs2)c(=O)c1C#N | -4 | 1 | -6 | 11* | -7 | 19
O=C(O)CCCC(=O)OCc1c(-c2ccccc2)ncc2ccccc12 | . | . | . | . | -4 | .
COC(=O)c1sc(NC(=O)c2ccc(C)o2)nc1C | 52* | 0.5 | -8 | 0 | 40 | 34
Oc1ccc(CCNc2c3ccccc3nc3ccccc23)cc1O | . | . | . | . | 71.1* | .
O=C(Cn1cnc([N+](=O)[O-])n1)N/N=C/c1ccc(O)cc1O | 0 | 1 | 4 | 5 | 52* | 7
Cc1oc2c(c1C(=O)c1ccccc1)C(=O)C(=O)c1ccccc1-2 | -5 | 1.1 | 0 | 0 | 97* | 17
Nn1c(-c2ccc(F)cc2)nc2ccccc2c1=O | . | . | . | . | -10 | .
COc1ccc([C@@H](OC)[C@@]2(Cc3ccc(O)cc3)N=C(N)N(C)C2=O)cc1 | . | . | . | . | -11 | .
COc1ccc(CN(C(=O)c2snc(C(N)=O)c2N)C(C(=O)NC2CCCC2)c2ccco2)cc1 (configuration not stated) | . | . | . | . | 9 | .
Cc1ccccc1-c1cc2nc(C)c(Cl)c(=O)n2[nH]1 | . | . | . | . | 6 | .
SMILES | FLuc inh counter | FLuc act counter | PKD1 inh | Wee1 degr inh | C8 TRAIL sens | PPC-1+TRAIL kill
COC(=O)c1cc(S(=O)(=O)N2CCOCC2)c(Cl)cc1N1CCOCC1 | -4 | 1 | -1 | 1 | -8 | -1
CC(C)C(=O)Nc1ccc(N2CCOCC2)c(S(=O)(=O)Nc2ccccc2Cl)c1 | . | . | . | . | -3 | .
O=C(N/N=C1\CCCc2ccccc21)c1ccccc1Cl | 11 | 0.9 | -3 | -2 | -3 | 6
CC(C)C(=O)Nc1nc2c(c(=O)[nH]1)CCCC2 | -4 | 1 | -4 | -3 | 10 | -1
CSc1ccc(/C=N/Nc2nc(C)cc(=O)[nH]2)cc1 | 68* | 0.3 | 1 | 6 | 27 | 22
COc1ccc(NC(=O)CSc2nc(N)c3cc4c(nc3n2)CCCC4)cc1 | 62* | 0.4 | 6 | -1 | 37 | 15
COCCNC(=O)NC(=O)CN1CCN(C(c2ccccc2)c2ccccc2)CC1 | -6 | 1.1 | 0 | -1 | -7 | 21
COC(CN(C)S(=O)(=O)c1cc2c3c(c1)CCC(=O)N3CCC2)OC | . | . | . | . | -4 | .
CCCn1c(Nc2nc3ccccc3n2C)nc2ccccc21 | -3 | 1 | 5 | 3 | 53* | 7
CCCC1(C(=O)OC)NC(c2ccc(OC)c(OC)c2)C2C(=O)N(c3cccc(C(C)=O)c3)C(=O)C21 (configuration not stated) | . | . | . | . | 21 | .
Cc1cc(Cl)n2ncc(-c3ccccc3)c2n1 | . | . | . | 3 | 91* | 22
Oc1ccc(/C=N/Nc2nc(-c3ccc(Cl)cc3)cc(C(F)(F)F)n2)cc1 | 0 | 1 | 0 | 10* | 14 | -5
O=C(Nc1ccc(NC(=O)C2CC2)nc1)c1ccco1 | 9 | 0.9 | 4 | 1 | 2 | 6
Cc1cccc(C)c1N=Cc1c(C(F)(F)F)[nH][nH]c1=O | -2 | 1 | -2 | 1 | -5 | 2
N#CC1CC(c2ccccc2)=NN1c1ccccc1[N+](=O)[O-] (configuration not stated) | 12 | 0.9 | -5 | 10* | -16 | 17
CN(Cc1ccccc1)CC(O)COc1ccc(CNCCOc2cccnc2)cc1 (configuration not stated) | -7 | 1.1 | 1 | -3 | -5 | 21
COc1ccc(CNC(=O)C2CCC(CNS(=O)(=O)c3ccc(C)cc3)CC2)cc1 (configuration not stated) | . | . | . | . | -26 | .
CC(C)CC(=O)Nc1nc2c(c(=O)[nH]1)CCCC2 | -5 | 1 | -2 | -3 | 62* | 19
CN(/N=C/c1ccncc1)c1cnc2ccccc2n1 | 56* | 0.4 | 1 | 10.0* | 34 | 37
Cn1c(=O)n(C)c2cc(NC(=O)COc3ccc(F)cc3)ccc21 | . | . | . | . | -4 | .
C/C(=N\NC(=O)c1ccc(O)cc1)c1cccc(NC(=O)c2ccc(Cl)cc2)c1 | . | . | . | . | 65.8* | .
CCCCCCCCCCCCCCC[C@@H](O)[C@@H](N)CO | . | . | . | . | 95* | .
CCN1CCC(O)(/C=C/c2ccc(C(C)C)cc2)C(C(=O)/C=C/c2ccc(C(C)C)cc2)C1 (configuration not stated) | . | . | . | . | 87.2* | .
O=C1CCCc2nc(N3CCc4ccccc43)ncc21 | 65* | 0.4 | 21 | 0 | 52* | 41
O=C1CSCN1c1cc(Cl)ccc1Cl | -5 | 1.1 | 75* | 1 | 32 | 12
Cc1cnc(C(=O)Nc2ccc(N3CCCCC3)cc2)cn1 | 55* | 0.5 | 5 | 4 | 19 | 5
O=C(O)c1cc(-c2ccc(-c3ccc(F)cc3)o2)nc2ccccc12 | . | . | . | . | 59.4* | .
CCC(C)N1C(=O)CN(C2CCCCCC2)C(=O)C1c1ccccc1F (configuration not stated) | -3 | 1 | 1 | 0 | -18 | 28
CCOC(=O)c1sc(NC(=O)c2ccc(C)o2)nc1C | 69* | 0.3 | -14 | -3 | 39 | 35

Source: PubChem (several laboratories)
